# From PubChem
# Shown is part of a subset that was picked to be rich in hits.
# INS-1E rescue – preserves ATP levels in cytokine-treated INS-1E cells | INS-1E cytokine-induced death, ATP luminescence, 48 h; normalised: neutral wells 0, positive control 100 | protection from cytokine-induced ATP loss, % at 10 µM | AID 488910 | 20,000 compounds, 0.1% hits;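 active = mean replicate protection from cytokine-induced ATP loss at least 50% and at least 75% of replicates each reaching 50%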
#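 Assay system – rat INS-1E insulinoma cell line · Quantity – 8000 cells per well · Buffer or medium – RPMI without phenol red, 5% FBS · Schedule – 48 h co-treatment, 10 min post-lysis read · Technique – luminescent ATP assay (CellTiter-Glo)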
# T cruzi HTS – intracellular Trypanosoma cruzi inhibition | intracellular Trypanosoma cruzi in host cells, plate reader | activity score (inhibition), % at 5.01 µM | 22,000 compounds, 4.9% hits | AID 651903; in the data active = activity score above about 55%;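 also: parasites and compound incubated about four days before reading; 0% = median of neutral control wells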
# A1 apoptosis 2 – blocks A1, raising caspase activity | AID 2465 | caspase activation, % (no concentration beside the values) | 24,000 tested, under 10 active | MEF A1-2A-BIM cells, caspase-Glo luminescence, 3 h; percent of clofoctol response, DMSO zero; in the data active = caspase activation above about 5.9%
#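 Evaluation: Caspase-3/7 activity from luminescence increase | Assay system: A1-2A-BIM mouse embryonic fibroblasts | Quantity: 2500 MEF cells/well | Medium: RPMI-1640 plus 10% FBS | Detection: Caspase-Glo 3/7 luminescence, 1 h at room temperature | Dosing: 50 nL compound per well, pinned | Timing: Cells settled overnight, compound exposure 3 h at 37 °C, 5% CO2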
# An asterisk follows results filed as active; ? = inconclusive; . = no result given.
SMILES,INS-1E rescue,T cruzi HTS,A1 apoptosis 2
Cc1ccc(S(=O)(=O)N(C)C[C@H]2Oc3c(NC(=O)Nc4ccc(C(F)(F)F)cc4)cccc3C(=O)N([C@@H](C)CO)C[C@H]2C)cc1,-107,79*,-1
Cc1noc(C)c1S(=O)(=O)Nc1ccc2c(c1)CC(=O)N([C@@H](C)CO)C[C@H](C)[C@H](CN(C)Cc1ccc(-c3ccccc3)cc1)O2,-12,19,-1
COc1ccc(CN(C)C[C@@H]2Oc3ccc(NS(=O)(=O)c4ccc(F)cc4)cc3CC(=O)N([C@H](C)CO)C[C@H]2C)cc1,-2,41,.
C[C@H](CO)N1C[C@H](C)[C@@H](CN(C)C(=O)Nc2ccc(C(F)(F)F)cc2)OCCCC[C@H](C)Oc2ccc(NS(=O)(=O)c3ccc(Cl)cc3)cc2C1=O,.,.,-2
Cc1ccc(S(=O)(=O)N(C)C[C@@H]2Oc3ccc(NS(=O)(=O)c4ccc(Cl)cc4)cc3C(=O)N([C@H](C)CO)C[C@@H]2C)cc1,5,40,1
C[C@H](CO)N1C[C@H](C)[C@H](CN(C)Cc2ccc(C(=O)Nc3ccccc3N)cc2)Oc2ccc(NC(=O)CCC(F)(F)F)cc2CC1=O,29,53,0
C[C@H](CO)N1C[C@H](C)[C@@H](CN(C)Cc2ccc(C(=O)O)cc2)Oc2ccc(NC(=O)c3ccncc3)cc2CC1=O,.,.,0
C[C@@H]1CN([C@H](C)CO)C(=O)c2cc(NS(=O)(=O)c3ccccc3)ccc2O[C@@H]1CN(C)Cc1ccc(-c2ccccc2)cc1,-28,66*,-2
C[C@@H]1CCCCO[C@H](CN(C)C(=O)Nc2ccccc2)[C@H](C)CN([C@H](C)CO)C(=O)c2cc(NS(=O)(=O)c3ccc(Cl)cc3)ccc2O1,.,.,-1
C[C@H]1CN([C@@H](C)CO)C(=O)Cc2cc(NC(=O)Nc3cccc4ccccc34)ccc2O[C@H]1CN(C)Cc1ccccc1,-19,69*,0
C[C@H](CO)N1C[C@H](C)[C@H](CN(C)Cc2ccccc2)Oc2ccc(NC(=O)Nc3ccc(F)cc3)cc2CC1=O,-9,-40,0
C[C@H]1CN([C@@H](C)CO)C(=O)Cc2cc(NC(=O)Nc3ccccc3)ccc2O[C@H]1CN(C)Cc1ccc(C(F)(F)F)cc1,-47,67*,.
C[C@@H]1CN([C@H](C)CO)C(=O)c2cccc(NC(=O)c3nc4ccccc4s3)c2O[C@H]1CN(C)CC1CCCCC1,-8,58*,0
C[C@@H]1CN([C@@H](C)CO)C(=O)Cc2cc(NC(=O)Cc3cn(C)c4ccccc34)ccc2O[C@@H]1CN(C)Cc1ccc(C(F)(F)F)cc1,0,63*,-1
COc1ccc(CN(C)C[C@@H]2Oc3ccc(NS(=O)(=O)c4ccc(OC)cc4)cc3CC(=O)N([C@H](C)CO)C[C@H]2C)cc1,-8,70*,1
C[C@H]1CN([C@@H](C)CO)C(=O)c2cccc(NC(=O)Nc3ccc(F)cc3)c2O[C@@H]1CN(C)S(=O)(=O)c1ccccc1,-2,7,0
Cc1noc(C)c1NC(=O)N(C)C[C@@H]1Oc2ccc(NS(=O)(=O)c3ccc(Cl)cc3)cc2C(=O)N([C@H](C)CO)C[C@H]1C,-1,-4,.
C[C@@H]1CN([C@H](C)CO)C(=O)Cc2cc(NC(=O)Nc3ccccc3)ccc2O[C@@H]1CN(C)Cc1ccc(Oc2ccccc2)cc1,-69,72*,2
C[C@H](CO)N1C[C@H](C)[C@@H](CN(C)S(=O)(=O)c2cccs2)OCc2cnnn2CCCC1=O,.,-24,.
O=C(N/N=C/c1ccc(I)cc1)c1ccccc1O,-8,-20,-8
C[C@@H]1CN([C@@H](C)CO)C(=O)Cc2cc(NS(=O)(=O)c3ccc(F)cc3)ccc2O[C@H]1CN(C)Cc1ccccc1,.,.,0
C[C@@H]1CN([C@H](C)CO)C(=O)Cc2cc(NC(=O)C3CC3)ccc2O[C@H]1CN(C)C(=O)Nc1ccc(C(F)(F)F)cc1,6,-13,1
COc1ccc(CN(C)C[C@@H]2OCc3cnnn3CCCC(=O)N([C@@H](C)CO)C[C@H]2C)cc1,.,-9,.
COc1ccc(NC(=O)Nc2cccc3c2O[C@H](CN(C)Cc2ccc(C(F)(F)F)cc2)[C@H](C)CN([C@@H](C)CO)C3=O)cc1,-10,-11,0
C[C@@H]1CN([C@H](C)CO)C(=O)c2cc(NC(=O)C3CC3)ccc2O[C@@H]1CN(C)Cc1ccccc1,1,-9,.
SMILES,INS-1E rescue,T cruzi HTS,A1 apoptosis 2
C[C@@H]1CN([C@H](C)CO)C(=O)c2cccc(NC(=O)C3CCCCC3)c2O[C@@H]1CN(C)Cc1ccc(Oc2ccccc2)cc1,-34,27,-1
C[C@@H]1CN([C@H](C)CO)C(=O)c2cccc(NC(=O)CCCCCC(=O)Nc3ccccc3N)c2O[C@@H]1CN(C)S(=O)(=O)c1ccc(Cl)cc1,1,?,-1
C[C@H](CO)N1C[C@H](C)[C@@H](CN(C)Cc2ccc(C(F)(F)F)cc2)Oc2ccc(NS(=O)(=O)c3ccc(Cl)cc3)cc2C1=O,-8,71*,.
COc1ccc(NC(=O)Nc2cccc3c2O[C@@H](CN(C)CC2CCCCC2)[C@H](C)CN([C@H](C)CO)C3=O)cc1,-22,16,-2
C[C@@H]1CN([C@H](C)CO)C(=O)Cc2cc(NC(=O)Nc3ccc4c(c3)OCO4)ccc2O[C@H]1CN(C)Cc1ccc(-c2ccccc2)cc1,-35,72*,.
Cc1ccc(S(=O)(=O)N(C)C[C@@H]2Oc3ncc(C#Cc4ccc(C(F)(F)F)cc4)cc3C(=O)N([C@H](C)CO)C[C@@H]2C)cc1,-3,89*,1
COc1ccc(NC(=O)Nc2ccc3c(c2)C(=O)N([C@@H](C)CO)C[C@H](C)[C@H](CN(C)C(=O)Nc2ccc(OC)cc2)OCCCC[C@@H](C)O3)cc1,.,.,0
C[C@H](CO)N1C[C@H](C)[C@@H](CN(C)C(=O)Nc2ccc(C(F)(F)F)cc2)Oc2ccc(NC(=O)Nc3ccc(C(F)(F)F)cc3)cc2C1=O,-103,?,.
C[C@@H]1CN([C@H](C)CO)C(=O)c2cc(NS(=O)(=O)c3cccs3)ccc2O[C@@H]1CN(C)C(=O)Nc1ccccc1,10,-21,0
Cc1noc(C)c1S(=O)(=O)Nc1cccc2c1O[C@H](CN(C)C(=O)NC1CCCCC1)[C@H](C)CN([C@@H](C)CO)C2=O,-4,8,-1
C[C@H]1CN([C@@H](C)CO)C(=O)c2cccc(NC(=O)C3CC3)c2O[C@H]1CN(C)C(=O)Nc1cccc2ccccc12,5,-7,-1
C[C@@H]1CN([C@@H](C)CO)C(=O)c2cccc(NS(=O)(=O)c3ccc(Cl)cc3)c2O[C@@H]1CN(C)C(=O)Nc1cccc2ccccc12,5,-13,0
C[C@@H]1CN([C@H](C)CO)C(=O)c2cccc(NC(=O)c3ccc(-c4nccs4)cc3)c2O[C@@H]1CN(C)Cc1ccc2c(c1)OCO2,-5,15,0
C[C@@H]1CCCCO[C@@H](CN(C)Cc2ccc3c(c2)OCO3)[C@@H](C)CN([C@H](C)CO)C(=O)c2cc(NC(=O)Nc3ccc4c(c3)OCO4)ccc2O1,-18,71*,.
